Data set [1] is described as follows: In vitro radiosensitizing activity against Chinese Hamster cells at a conc of 1.0 mM measured as sensitizer enhancement ratio. The class given is functional, Cricetulus griseus. The gist of the method: (§1)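 V-79 Chinese hamster asynchronous monolayers from exponential cultures, plated in sealed containers and made hypoxic by flushing with 95% N2/5% CO2 for 1 h at 37 °C with compound present; total drug exposure 2 h. Cobalt-60 irradiation at ~230 rad/min, 400–2700 rad. Colonies counted after 6 days at 37 °C. SER = D0 hypoxic control / D0 hypoxic drug-treated; averaged over at least two experiment sets.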

Data set [2] in a line: Partition coefficient value between phosphate buffer (0.1 M, pH 7.4) and octanol at room temperature. The class given is physicochemical. The conditions noted are these: octanol/water. The gist of the method:
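Shake-flask method: compound dissolved in 0.1 M phosphate buffer pH 7.4, stirred 1 h at room temperature with an equal volume of octanol. Aqueous-phase nucleoside concentration measured spectrophotometrically.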

Data set [3] can be described thus: In vitro radiosensitizing activity against Chinese Hamster cells at a conc of 1 mM measured as sensitizer enhancement ratio. The class given is functional, Cricetulus griseus. The gist of the method:
as §1

The nature of data set [4]: In vitro radiosensitizing activity against Chinese Hamster cells at a conc of 0.5 mM measured as sensitizer enhancement ratio. The class given is functional, Cricetulus griseus. In a few lines:
as §1

A short description of data set [5]: In vitro radiosensitizing activity against Chinese Hamster cells at a conc of 0.1 mM measured as sensitizer enhancement ratio.
Data set [6] is described as follows: In vitro radiosensitizing activity against Chinese Hamster cells at a conc of 0.05 mM measured as sensitizer enhancement ratio. The class given is functional, Cricetulus griseus. The gist of the method:
as §1

Among the data in ChEMBL document CHEMBL1122500, “Potential radiosensitizing agents. 6. 2-Nitroimidazole nucleosides: arabinofuranosyl and hexopyranosyl analogues” (J Med Chem, 1983) are SER and PC values, retold here.

On to `O=[N+]([O-])c1nccn1[C@@H]1O[C@H](CO)[C@@H](O)[C@@H]1O`, for which the SER in data set [1] was 1.8. Also, the PC in data set [2] came out at 0.07.

For the compound `O=[N+]([O-])c1nccn1[C@H]1O[C@H](CO)[C@@H](O)[C@@H]1O`, the PC in data set [2] came to 0.11. Also, in data set [3], the SER was 1.6.

For the compound `O=[N+]([O-])c1nccn1[C@H]1C=C[C@H](O)[C@@H](CO)O1`, the SER in data set [1] is recorded as 2. This compound also had a PC in data set [2] of 0.22.

As for `CC(=O)OC[C@H]1O[C@@H](n2ccnc2[N+](=O)[O-])C=C[C@@H]1OC(C)=O`, in data set [4], the SER is reported as 1.6.

Consider `O=C(OC[C@H]1O[C@@H](n2ccnc2[N+](=O)[O-])[C@H](OC(=O)c2ccccc2)[C@@H]1OC(=O)c1ccccc1)c1ccccc1`, for which, in data set [5], the SER was 1.1.

As for `O=[N+]([O-])c1nccn1[C@H]1C=COC(CO)C1O` (some centres not stated), the SER in data set [1] is 1.7. Moreover, the PC in data set [2] was 0.24.

`CC(=O)OC[C@H]1O[C@H](n2ccnc2[N+](=O)[O-])C=C[C@@H]1OC(C)=O`: in data set [4], the SER was determined as 1.9.

As to `COCC(O)Cn1ccnc1[N+](=O)[O-]` (configuration not stated) [MISONIDAZOLE], in data set [2], the PC came to 0.43. Further, the SER in data set [3] was determined as 1.9.

On to `O=[N+]([O-])c1nccn1[C@@H]1C=C[C@H](O)[C@@H](CO)O1`, for which the SER in data set [4] is 2. This compound yielded a PC in data set [2] of 0.22.

On to `CC(=O)OCC1OC=CC(n2ccnc2[N+](=O)[O-])C1OC(C)=O` (configuration not stated), for which the SER in data set [4] turned out to be 1.8.

Regarding `O=C(OC[C@H]1O[C@H](n2ccnc2[N+](=O)[O-])[C@H](OC(=O)c2ccccc2)[C@@H]1OC(=O)c1ccccc1)c1ccccc1`, in data set [6], the SER is on record as 1.
